From PubChem BioAssay AID624038 (The Scripps Research Institute Molecular Screening Center, 2012) come the findings set out here.

Structures are written as SMILES. About 1,100 (0.31%) of roughly 360,000 compounds were called active.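 The calls were made as follows: active = activation above the run cutoff, the mean activation of all test compounds plus 3 SD (cut at about 18% in these data); inactive = the rest.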 For the sample, actives were picked, then their nearest neighbours and some compounds at random.

Sequence of Muscarinic acetylcholine receptor M5 (Homo sapiens) (P08912 whole entry, looked up): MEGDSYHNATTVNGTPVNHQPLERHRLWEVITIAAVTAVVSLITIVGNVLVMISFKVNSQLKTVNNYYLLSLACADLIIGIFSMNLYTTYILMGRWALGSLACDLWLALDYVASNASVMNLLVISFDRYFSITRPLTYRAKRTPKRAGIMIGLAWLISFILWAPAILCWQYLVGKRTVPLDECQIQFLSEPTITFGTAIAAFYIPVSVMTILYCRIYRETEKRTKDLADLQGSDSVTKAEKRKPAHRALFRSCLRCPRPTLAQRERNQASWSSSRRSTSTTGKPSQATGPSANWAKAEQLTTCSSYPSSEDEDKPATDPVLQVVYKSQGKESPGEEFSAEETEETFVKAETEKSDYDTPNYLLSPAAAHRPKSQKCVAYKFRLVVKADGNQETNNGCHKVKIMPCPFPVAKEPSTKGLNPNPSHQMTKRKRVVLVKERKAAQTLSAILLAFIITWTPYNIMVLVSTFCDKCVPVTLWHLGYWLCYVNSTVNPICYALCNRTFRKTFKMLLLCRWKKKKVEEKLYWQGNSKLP

In this assay the target is Muscarinic acetylcholine receptor M5 (Homo sapiens) (UniProt P08912). Description: human M5 muscarinic receptor positive allosteric modulators, primary screen, CHO-K1 cells, Fluo-8 calcium fluorescence (AID 624038). Particulars: CHO-K1 hM5, Fluo-8 calcium, ACh EC20 PAM; at 3 µM; hits give high values; 0% = ACh EC20, 100% = ACh EC100. The method, boiled down:
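Assay system – human M5 receptor in CHO-K1 cells · Read-out – % activation, ACh-normalized · Technique – Fluo-8 calcium fluorescence · Dosing – single-point, 3 µM nominal · Incubation – Fluo-8 loading 80 min at 37 °C plus 30 min room temperature · Repeats – singlicate, one well per test compound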
Regarding `CCCNCc1cc(OCC)c(OCC(=O)Nc2ccccc2)cc1Br`, the activation is -3.11% (inactive).
The same measure for `CCOc1ccc(C(=O)NC2CCN(S(=O)(=O)CC)CC2)cc1`: 11.7% (inactive); for `Cn1ncc(Br)c1C(=O)NC1CCCC1`: 36.9% (active); for `CCOC(=O)c1c(C)[nH]c(C(=O)NCCN2CCOCC2)c1C`: -4.21% (inactive).
The same measure for `CCCC(CNC(=O)COC(=O)C1=NNC(=O)CC1)c1ccc(Cl)cc1Cl` (configuration not stated): 8.77% (inactive).
As to `COC(=O)c1ccc(NC(=O)C23CC4CC(C2)CC(n2cnc(Cl)n2)(C4)C3)cc1`, the activation is 3.27% (inactive).
Take `CC(=O)N1CCN(CCN=CC2=C(O)CC(C)(C)CC2=O)CC1`: the activation is -3.36% (inactive).
The result for `C[C@H]1CC[C@]2(O[C@@H](CCO)C[C@@H](O)[C@@H]2O)O1` reads 5.16% (inactive); that for `CN(C)c1ccc(/C=N/NC(=O)c2ccc(Cn3cc(Br)cn3)o2)cc1`, -6.88% (inactive).
The result for `O=C(O)C(CCc1ccccn1)c1ccccc1` (configuration not stated) reads 19.2% (active); that for `Cc1ccccc1C(=O)Nc1ccccc1Sc1ccccc1`, -14.3% (inactive); that for `Nc1c(-c2ccc(F)cc2)cnn1C1CCS(=O)(=O)C1` (configuration not stated), 0.13% (inactive).
The same measure for `COc1ccc(/C=N/NC(=O)C(C)N(c2ccc(OC)cc2)S(C)(=O)=O)cc1` (configuration not stated): -7.14% (inactive).
Turning to `OCC[C@H]1C[C@H](O)[C@@H](O)[C@]2(CCCCO2)O1`, the activation was 19.8% (active).
Take `CCN(Cc1ccccc1)C(=O)Cc1ccc(OC)c(S(=O)(=O)N2CCOCC2)c1`: the activation is 0.97% (inactive).
The result for `Cc1cc(C(=O)OCC(=O)Nc2nccs2)c2ccccc2n1` reads -1.11% (inactive); that for `Cc1cc(C)n(Cc2cnc(N3CCOCC3)s2)n1`, -0.72% (inactive); that for `Cc1cccc(-c2noc(-c3ccc(F)cc3)n2)c1`, 18.1% (active).
As for `COc1ccc(OCC(=O)NCCS(=O)(=O)N2CCN(c3ccc(F)cc3)CC2)cc1`, the activation was 5.36% (inactive).
Take `O=C(CS(=O)(=O)c1ccccc1)Nc1ccc(S(=O)(=O)Nc2ccccn2)cc1`: the activation is -5.27% (inactive).
The same measure for `Cc1ccc(NC(=O)Cn2cnc3c(OCc4ccccc4)ncnc32)cc1C`: 1.1% (inactive); for `Cc1cc(C)cc(NC(=O)N2CCC(NC(=O)c3ccc(F)cc3)CC2)c1`: 18.7% (active); for `CN(Cc1ccccc1)C(=O)[C@@H]1CCCN1C(=O)[C@@H]1CCCN1C(=O)c1c(F)cccc1F`: -3.49% (inactive).
Take `CC(=O)c1c(C)[nH]c(C(=O)NCCCN2CCCC2)c1C`: the activation is 18.1% (active).
The same measure for `CN(C)CCCN1C(=O)CSC1c1ccc([N+](=O)[O-])cc1` (configuration not stated): 8.84% (inactive); for `COc1cc(C2C3=C(CCCC3=O)OC3=C2C(=O)CCC3)ccc1OCC(=O)Nc1ccccc1`: -5.18% (inactive).
With `Cc1ccc(C(=O)NC2CCN(C(=O)Nc3ccc(F)cc3)CC2)cc1`, the activation was -2.54% (inactive).
The same measure for `CCN(CC)C(=O)CSc1nnc(CNc2ccc(F)cc2)n1Cc1ccco1`: 26.3% (active); for `CCCc1nc(N)nc2c1C(=O)CC(C)(C)C2`: 3.62% (inactive); for `Cc1ccc(C)c(-n2c(SCC(=O)O)nc3sc4c(c3c2=O)CCCC4)c1`: 20.4% (active).
The result for `COC(=O)c1ccc(Oc2nc(NC(C)C)nc(SC)n2)cc1` reads 2.31% (inactive); that for `CC(=O)N1c2ccc(S(=O)(=O)N3CCC(C(=O)NC4CCCCC4C)CC3)cc2CC1C` (configuration not stated), -5.55% (inactive).
The same measure for `CCNc1nc(NCC)nc(N(C)n2cnnc2)n1`: 1.44% (inactive).
For `Cc1nn(Cc2ccc(F)cc2)c(C)c1NC(=O)c1cccnc1Cl`, the activation was 24.4% (active).
The same measure for `O=C(NC1=NCCS1)c1ccc(Cl)s1`: 2.85% (inactive); for `CCOc1ccc(C(=O)CCC(=O)Nc2ccncc2)cc1`: -11.9% (inactive); for `CC(C)(C)n1nnnc1C(c1ccc2ncccc2c1)N1CCSCC1` (configuration not stated): -6.68% (inactive).
The same measure for `Cc1ccc(C)c(N2CCN(C(=O)CCc3nc(-c4cccc(C(F)(F)F)c4)no3)CC2)c1`: -0.63% (inactive); for `O=C(NNS(=O)(=O)c1ccc(Cl)cc1)C1CCN(Cc2ccccc2)CC1`: -22.7% (inactive).
The same measure for `CCCC(C)n1[nH]c(=O)c2c(C)cc(C)nc21` (configuration not stated): 4.59% (inactive).
As for `CCCC(C)NC(=O)C1CCN(C(=O)C2CC(=O)N(c3ccc(C)cc3)C2)CC1` (configuration not stated), the activation was 1.21% (inactive).
For `O=C(NNc1nc(N2CCCC2)nc(N2CCCC2)n1)c1ccccc1`, the activation was 6.43% (inactive).
On to `CC1(C(=O)NS(=O)(=O)c2ccc(Cl)cc2)CCN1C(=O)CC1CCCC1` (configuration not stated), for which the activation is 0.43% (inactive).
For `CCOC1CS(=O)(=O)CC1OCC` (configuration not stated), the activation is 27.7% (active).
The result for `COc1ccc(C(=O)NC2CCN(C(=O)Nc3ccc(F)cc3)CC2)cc1` reads 1.29% (inactive).
The same measure for `CCOC(=O)C(C)N(c1ccccc1Cl)S(C)(=O)=O` (configuration not stated): 4.74% (inactive); for `CCCCCCCCN1C(=O)[C@H](CC(=O)NCC23CC4CC(CC(C4)C2)C3)C[C@@]2(C(=O)OC)CCCCC=C12`: -2.23% (inactive); for `CCc1nn(CCCC(=O)NCc2ccc(C)cc2)c(=O)c2cc3occc3n12`: 2.21% (inactive).
The same measure for `COc1ccc(OC)c(S(=O)(=O)Nc2ccccc2F)c1`: -7.66% (inactive); for `CC(=O)Nc1ccc(N2C(=O)C3C4C=CC(CC4)C3C2=O)cc1` (configuration not stated): 3.09% (inactive).
With `CCCCOP(=O)(c1ccc(N(C)C)cc1)C(O)c1cc(OC)ccc1OC` (configuration not stated), the activation was 4.18% (inactive).
In the case of `CCCCn1nc(C(=O)OCC(=O)Nc2sccc2C(N)=O)c2ccccc2c1=O`, the activation was -5.8% (inactive).
The same measure for `COCCNC(=O)C1CCCN(Cc2ccccc2Cl)CC1` (configuration not stated): 0.83% (inactive); for `O=C(Cn1[nH]c(=O)c2ccccc2c1=O)Nc1cccc(-c2nnc3n2CCCCC3)c1`: 22.3% (active); for `CC(=O)NC(CC(=O)Nc1nccs1)c1ccccc1` (configuration not stated): 3.53% (inactive).
The same measure for `CCc1ccc(N(CC)c2ncnc3nc[nH]c23)cc1`: -3.31% (inactive); for `O=C(CSc1nc2ncccc2[nH]1)Nc1ccc2c(c1)OCCO2`: -2.19% (inactive); for `CCOC(=O)[C@H]1Nc2ccc(Cl)cc2[C@@H]2[C@H]1C1CC(c3ccccc31)N2C(=O)OCc1ccccc1` (some centres not stated): -15.8% (inactive).
The result for `Cc1cccc(Nc2nc(-c3ccccc3)cs2)n1` reads 22.1% (active); that for `COc1ccc(/C=C(/NC(=O)c2ccco2)C(=O)Nc2ccc(C(C)=O)cc2)cc1`, 5.57% (inactive).
Take `CC(=O)c1c(C)[nH]c(C(=O)NCc2ccc(C)cc2)c1C`: the activation is 11.5% (inactive).
For the compound `Cc1ccc(NC(=O)CSc2nnc(CNC(=O)c3ccccc3F)o2)cc1`, the activation was 0.28% (inactive).
As for `N#Cc1c(-c2ccccc2)c(-c2ccccc2)n[nH]c1=O`, the activation was 20.6% (active).
The same measure for `CCOC(=O)/C(=N\Nc1ccccc1Cl)N(C)C1CCS(=O)(=O)C1` (configuration not stated): -8.17% (inactive); for `Cn1ncc2c(NNC(=O)Cc3cccc4ccccc34)ncnc21`: 6.42% (inactive).
The same measure for `CN(CC(=O)Nc1c(Cl)cccc1Cl)C(=O)CNC(=O)C1CCCCC1`: 7.43% (inactive).
As for `CC(C)(C)n1nc(Cc2cccc3ccccc23)c(C#N)c1N`, the activation was -3.53% (inactive).
The same measure for `O=C(c1ccc(Br)o1)N1CCN(CCOc2ccccc2)CC1`: 4.96% (inactive); for `COc1ccc(N2CCN(CCCNC(=O)C3CCN(S(=O)(=O)N4CCOCC4)CC3)CC2)cc1`: -0.18% (inactive); for `Cc1cc(C)n(-c2cc(Oc3ccccc3)ncn2)n1`: 34.2% (active).
The same measure for `CC(C)Oc1ccc(CN2CCC(n3nccc3NC(=O)c3cccnc3)CC2)cc1`: 0.11% (inactive).
The result for `CCOC(=O)c1cnc2c(c(C)nn2CC)c1Cl` reads 0.72% (inactive); that for `Cc1ccccc1N(C(=O)CNC(=O)c1cccs1)C(C(=O)NC1CCCC1)c1ccncc1` (configuration not stated), 5.18% (inactive).
With `Cc1ccc(C(C(=O)NCc2ccco2)N(CC2CCCO2)C(=O)Cn2nnc3ccccc32)cc1` (configuration not stated), the activation was -1.09% (inactive).
The same measure for `CCCCn1c(N)c(N(CCC(C)C)C(=O)CC2OC(=O)c3ccccc32)c(=O)[nH]c1=O` (configuration not stated): -2.77% (inactive).
As for `O=S(=O)(NCCc1ccncc1)c1ccccc1`, the activation is 8.02% (inactive).
The result for `CCCCCNC(=O)C1C(=O)Nc2ccccc2C(=O)N1C(C)(C)C` (configuration not stated) reads 7.08% (inactive); that for `O=C(NCc1nnc(SCC(=O)N2CCCc3ccccc32)o1)c1ccccc1F`, 22.5% (active).
As for `CCN(Cc1nc2ccccc2c(=O)[nH]1)Cc1cc(=O)oc2cc(C)c(C)cc12`, the activation is -12.3% (inactive).
The same measure for `CC(C)(C)NC(=O)CN(C(=O)c1csnn1)c1ccccc1-c1ccccc1`: -2.48% (inactive).
Regarding `COC(=O)CN(C(=S)Nc1ccc(Cl)cc1)C1CC(=O)N(c2ccc(OC)cc2)C1=O` (configuration not stated), the activation is -18.4% (inactive).
The result for `O=C(CC1(O)C(=O)N(CN2CCOCC2)c2ccccc21)c1ccccc1` (configuration not stated) reads 37.4% (active).
The same measure for `Cc1ccc(NC(=O)CSc2nnc(CNC(=O)c3ccccc3F)o2)cc1Cl`: -1.76% (inactive); for `Cc1cccc(N(C(=O)Cc2cccs2)C(C(=O)NC2CCCC2)c2ccsc2)c1` (configuration not stated): -1.6% (inactive).
The result for `COC(=O)c1cccc([N+](=O)[O-])c1CS(=O)(=O)c1ccc(C)cc1` reads -5.08% (inactive); that for `Cc1ccc2[nH]c(=O)c(COC(=O)c3ccccn3)cc2c1`, -8.69% (inactive); that for `CCN(Cc1ccccc1)S(=O)(=O)c1cc2c3c(c1)CCN3C(=O)CC2`, 3.77% (inactive).
Turning to `COc1ccc(S(=O)(=O)N2CCN(CC(=O)N3CCNC3=O)CC2)cc1OC`, the activation is 2.2% (inactive).
Regarding `COc1ccccc1-c1n[nH]nc1C1=CC(=O)CC(C)(C)C1`, the activation is -0.48% (inactive).
Consider `Nc1ccn(CC(=O)N2CCN(c3ccccn3)CC2)c(=O)n1`, for which the activation is 19% (active).
The result for `CCC(NC(=O)c1ccccc1NC(=O)c1ccccc1)C(=O)NNC(=O)CSc1nc2ccccc2o1` (configuration not stated) reads -8.71% (inactive); that for `CC(CCc1ccccc1)NC(=O)COC(=O)c1ccc(F)cc1` (configuration not stated), -4.05% (inactive).
The same measure for `Cc1cc(-n2cnc(-c3cn(C)nc3C)n2)no1`: -0.03% (inactive); for `COc1ccc(NC(=O)CC(NC(C)c2ccccc2)C(=O)O)cc1` (configuration not stated): -1.9% (inactive); for `CC(C)(C)NC(=O)CN(C(=O)c1ccc(Cl)nc1)c1cccc2ccccc12`: 22.9% (active).
The same measure for `Cc1ccc(C2SCC(=O)N2c2ccccc2)cc1` (configuration not stated): 13.5% (inactive).
With `CCN(CC)S(=O)(=O)c1cc([N+](=O)[O-])ccc1N=Nc1c(O)n(C)c2ccccc12`, the activation is -2.02% (inactive).
